Results of several laboratories.
Lines come from different studies, so protocols differ.
Organism: Plasmodium falciparum
Observed: parasite growth

Compound | method | strain | tested at | time | notes | quantity | value
Cc1cccc(C(=O)O)c1NC(=O)c1cccc(-c2ccccc2)c1 |  | NF54 | 2 µM | 48 h | gametocyte | inhibition | 31.8%
C[C@@H]1CC[C@H]2[C@@H](C)C(=O)O[C@@H]3O[C@@]4(C)CC[C@@H]1[C@]32OO4 |  | W2 |  |  | drug-resistant strain, blood stage | IC50 | 9 ng/mL
c1ccc2sc(-c3ccnc(Nc4ccc(CN5CCC(N6CCCC6)CC5)cc4)n3)cc2c1 | SYBR Green | 3D7 | 1 µM |  | blood stage | inhibition | > 75%
O=C(Nc1c(F)cccc1C(=O)O)c1ccc(-c2ccccc2)cc1 | SYBR Green | NF54 | 10 µM | 96 h | blood stage | inhibition | 6.4%
COc1ccc(Nc2ccnc3cc(Nc4nccc(N5CCN(C)CC5)n4)ccc23)cc1Cl |  | D6 |  |  | drug-resistant strain, blood stage | EC50 | 99 nM
CCNC(=O)c1cn(CC)c2cc(N3CCC(C)CC3)c(F)cc2c1=O |  | 3D7 |  | 72 h | blood stage | EC50 | 477 nM
O=C(Nc1cc(F)ccc1C(=O)O)c1ccc(-c2ccccc2)cc1 |  | NF54 | 2 µM | 48 h | gametocyte | inhibition | 13.8%
CN1CCN(S(=O)(=O)c2ccc(-c3ccc4c(Nc5ccnnc5)ccnc4c3)cc2)CC1 |  | D6 |  |  | drug-resistant strain, blood stage | EC50 | 2100 nM
CCn1cc(-c2ccnn2C)c(=O)c2cc(F)c(N3CCC(C)CC3)cc21 |  | 3D7 |  | 72 h | blood stage | EC50 | > 10000 nM
Cc1ccc(-c2ccccc2C(=O)Nc2c(C)cccc2C(=O)O)cc1 |  | NF54 | 2 µM | 48 h | gametocyte | inhibition | 55%
CCN(CC)CCCC(C)Nc1ccnc2cc(Cl)ccc12 (stereo not shown) |  | D6 |  |  | blood stage | IC50 | 30 nM
O=C(Nc1ccc(F)cc1C(=O)O)c1ccc(-c2ccccc2)cc1 |  | NF54 | 2 µM | 48 h | gametocyte | inhibition | 43.5%
CCCC1CCN(c2cc3c(cc2F)c(=O)c(-c2nc(C)no2)cn3CC)CC1 |  | 3D7 |  | 72 h | blood stage | EC50 | 8 nM
COc1cnc(Nc2ccnc3cc(-c4ccc(S(=O)(=O)N5CCN(C)CC5)cc4)ccc23)cn1 |  | D6 |  |  | drug-resistant strain, blood stage | EC50 | 130 nM
CCn1cc(-c2nc(C)no2)c(=O)c2cc(F)c(N3CCC(C)CC3)cc21 |  | 3D7 |  |  | blood stage | EC50 | 7.62 nM
CN1CCN(S(=O)(=O)c2ccc(-c3ccc4c(Nc5ccc6[nH]nnc6c5)ccnc4c3)cc2)CC1 |  | D6 |  |  | drug-resistant strain, blood stage | EC50 | 27 nM
